Hits are enriched below; roughly 2.8% of the tested compounds scored in any of these assays.
SIRT5 inh: blocks human SIRT5 desuccinylation of peptide; Purified SirT5, succinyl-peptide AMC, trypsin-coupled fluorescence; inhibition, % at 15 µM; actives 1.1% (n = 330,000); in the data active means inhibition above about 15%; inconclusive means no clear call, values can overlap the other calls
DENV2 CPE: DENV2-induced cell death inhibition; DENV2-infected cells, cytopathic effect rescue, plate reader; AID 651640; actives 1.7% (n = 350,000); CPE inhibition, % at 9.99 µM; in the data active means CPE inhibition above about 20%, passing the limit was not always enough; inconclusive means no clear call, values can overlap the other calls; tested in BHK-21 cells;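 further: 0% = median of neutral control wells and 100% = median of positive control wells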
E-selectin induc: induces E-selectin expression in human endothelial cells. HUVEC E-selectin immunofluorescence imaging; normalized: neutral wells 0, TNF-alpha wells 100. P16581. AID 686992. activation, % at 7.58 µM. actives 0.37% (n = 260,000);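 active means mean E-selectin-positive cell signal at least 10% of the positive control, reached in at least 60% of replicates, without over 20% cell loss; inconclusive means no rule given, readout overlaps actives, possibly toxicity-flagged; inactive means the rest, including those meeting only one limit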
Target sequence (P16581 whole entry, looked up): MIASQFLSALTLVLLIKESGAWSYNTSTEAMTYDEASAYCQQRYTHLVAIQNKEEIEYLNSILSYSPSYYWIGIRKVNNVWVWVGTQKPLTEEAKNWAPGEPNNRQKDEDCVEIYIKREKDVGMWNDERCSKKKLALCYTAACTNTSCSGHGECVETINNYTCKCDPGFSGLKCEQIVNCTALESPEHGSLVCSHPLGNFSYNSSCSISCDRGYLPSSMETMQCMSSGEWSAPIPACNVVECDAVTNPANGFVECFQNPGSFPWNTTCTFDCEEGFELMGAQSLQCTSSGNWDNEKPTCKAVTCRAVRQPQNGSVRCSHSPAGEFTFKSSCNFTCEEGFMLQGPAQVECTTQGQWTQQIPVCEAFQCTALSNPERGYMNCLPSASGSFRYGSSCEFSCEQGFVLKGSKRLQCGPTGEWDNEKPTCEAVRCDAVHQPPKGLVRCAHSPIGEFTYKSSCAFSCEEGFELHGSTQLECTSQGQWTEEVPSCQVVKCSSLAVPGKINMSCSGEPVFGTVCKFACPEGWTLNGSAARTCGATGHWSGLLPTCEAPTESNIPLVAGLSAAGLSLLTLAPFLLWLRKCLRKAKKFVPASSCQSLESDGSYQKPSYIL
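Read-out basis: % PE-positive cells; Test system: HUVEC primary endothelial cells; Technique: immunofluorescence imaging; Dosing: single-point compound dose.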
* hit, by the source's call.

`COCC(=O)Nc1ccc2c(c1)C(=O)N(C)C[C@H](OC)[C@H](C)CN(Cc1cccc(F)c1)[C@@H](C)CO2` gave SIRT5 inh 1, DENV2 CPE 12 and E-selectin induc 0.
O=S(=O)(c1cccs1)N1CCCCN2[C@H](CO)[C@H](c3ccc(C4=CCCCC4)cc3)[C@H]2C1 was read as SIRT5 inh 20* and DENV2 CPE 15.
CCOC(=O)C1=C(C)N=c2s/c(=C\c3ccc(OCC(=O)O)cc3)c(=O)n2C1c1ccc(OC(C)C)cc1 (stereo not drawn) was read as E-selectin induc 0.
Cc1ccc(OCCNC(=O)C2CCCCC2)cc1 was read as SIRT5 inh 19*.
For COc1ccc(NC(=O)N2CC3(C2)CN(CC2CC2)[C@H](CO)c2c3c3ccc(OC)cc3n2C)cc1 the results were SIRT5 inh 1, DENV2 CPE 4 and E-selectin induc 0.
`Cc1ccc(C(=O)OCC(=O)N(C)c2c(N)n(Cc3ccccc3)c(=O)[nH]c2=O)s1` gave SIRT5 inh 1, DENV2 CPE 36* and E-selectin induc 0.
`COc1ccc(-c2ccc3c(c2)[C@H]2[C@H](CCN2C(=O)Cc2cccnc2)[C@@H](CO)N3C)cc1` gave SIRT5 inh 1, DENV2 CPE inconclusive and E-selectin induc 0.
Cn1c2ccccc2c(=O)c2cc(C#Cc3ccsc3)ccc21 was read as DENV2 CPE 66* and E-selectin induc 0.
`C[C@H](CO)N1C[C@H](C)[C@@H](CN(C)CC2CC2)Oc2c(NC(=O)Nc3ccccc3)cccc2C1=O` gave SIRT5 inh 0, DENV2 CPE 6 and E-selectin induc -2.
Cc1ccc(S(=O)(=O)Nc2ccc3c(c2)CC(=O)N([C@@H](C)CO)C[C@H](C)[C@H](CN(C)CC2CCCCC2)O3)cc1 was read as SIRT5 inh 16*, DENV2 CPE 14 and E-selectin induc -1.
CCOC(=O)C1=CC[C@@H](c2ccccc2)[C@@H]1C(=O)c1ccc(OC)cc1 was read as SIRT5 inh -4 and DENV2 CPE -7.
CO[C@H]1CN(C)C(=O)c2ccc(NC(=O)C3CCCC3)cc2OC[C@H](C)N(S(C)(=O)=O)C[C@H]1C was read as SIRT5 inh 3, DENV2 CPE -3 and E-selectin induc 0.
For O=C(C[C@H]1CC[C@@H](NS(=O)(=O)c2ccc(F)cc2)[C@@H](CO)O1)NCc1ccccc1F the results were SIRT5 inh 6, DENV2 CPE -1 and E-selectin induc 0.
Screening CCN(C[C@H]1N[C@@](CC)(C(=O)OC)[C@H]2C(=O)N(C)C(=O)[C@@H]12)C(=O)Nc1ccc(C(F)(F)F)cc1 returned SIRT5 inh -2 and DENV2 CPE 0.
Screening COc1cccc(/C=C2\SC(=S)N(CCCC(=O)N3CCCCC3)C2=O)c1 returned SIRT5 inh -1, DENV2 CPE 27* and E-selectin induc 0.
CCCN1C[C@H](C)[C@@H](OC)CN(C)C(=O)c2cc(NC(=O)c3ccc(F)cc3)ccc2OC[C@@H]1C was read as SIRT5 inh 8, DENV2 CPE -8 and E-selectin induc 0.
For C[C@H]1CCCCO[C@H](CN(C)C(=O)c2ccccc2)[C@@H](C)CN([C@@H](C)CO)C(=O)c2cc(NC(=O)Nc3ccc(C(F)(F)F)cc3)ccc2O1 the results were SIRT5 inh -4, DENV2 CPE -16 and E-selectin induc 5.
For COc1ccc(NC(=O)N(C)C[C@@H]2OCCCC[C@@H](C)Oc3ccc(NC(=O)Nc4ccc(F)cc4)cc3C(=O)N([C@H](C)CO)C[C@@H]2C)cc1 the results were SIRT5 inh 18*, DENV2 CPE -7 and E-selectin induc 0.
CCCC#Cc1cnc2c(c1)C(=O)N([C@@H](C)CO)C[C@@H](C)[C@H](CN(C)C(=O)c1cnccn1)O2 was read as SIRT5 inh -1, DENV2 CPE 8 and E-selectin induc 0.
Nc1ccccc1C(=O)N=Nc1[nH]c(N)c2ccccc12 was read as SIRT5 inh 18* and DENV2 CPE -3.
`CC(C)C#Cc1ccc2c(c1)O[C@@H](CN(C)C(=O)c1ccccn1)[C@@H](C)CN([C@@H](C)CO)S2(=O)=O` gave SIRT5 inh 0, DENV2 CPE 2 and E-selectin induc 0.
`CCOc1ccc(-n2c(=S)sc3c(=O)n(-c4ccccc4)c(SCC(=O)O)nc32)cc1` gave SIRT5 inh 7, DENV2 CPE 7 and E-selectin induc 3.
COc1ccccc1C=NNC(=O)C(=O)NN=Cc1ccccc1OC was read as DENV2 CPE 6 and E-selectin induc 0.
For COc1ccc(NC(=O)N(C)C[C@@H]2Oc3ccc(NC(=O)Nc4ccc(C(F)(F)F)cc4)cc3CC(=O)N([C@H](C)CO)C[C@@H]2C)cc1 the results were SIRT5 inh 1, DENV2 CPE 53* and E-selectin induc 0.
Screening Cc1ccc(S(=O)(=O)CC(=O)Nc2nc3ccc(S(N)(=O)=O)cc3s2)cc1 returned SIRT5 inh 2 and DENV2 CPE 5.
Screening C[C@H](CO)N1C[C@H](C)[C@H](CN(C)C(=O)NC2CCCCC2)Oc2ccc(NC(=O)CCCN(C)C)cc2C1=O returned SIRT5 inh -2, DENV2 CPE -5 and E-selectin induc 0.
Screening O=C(Nc1ccc(-c2ccccc2)cc1)[C@H]1[C@H](CO)[C@H]2Cn3c(cccc3=O)[C@@H]1N2Cc1cccnc1 returned SIRT5 inh 5, DENV2 CPE 8 and E-selectin induc 0.
Cc1cn(CC(=O)NCc2ccccc2)c(=O)[nH]c1=O was read as SIRT5 inh 20*, DENV2 CPE -1 and E-selectin induc 2.
Cc1ccc(C(=O)Nc2cc(C)nn2CCC#N)cc1 was read as SIRT5 inh 1, DENV2 CPE 12 and E-selectin induc 32*.
`C=CCC1NS(=O)(=O)OC(COC)C1C` (stereo not drawn) gave SIRT5 inh -1 and DENV2 CPE 46*.
For CC1(C(=O)NCc2ccccc2)Cc2c(-c3cccc(C(F)(F)F)c3)ccnc2O1 (stereo not drawn) the results were SIRT5 inh -2, DENV2 CPE -1 and E-selectin induc 2.
Screening COc1ccc(S(=O)(=O)Nc2ccc3c(c2)C(=O)N([C@H](C)CO)C[C@H](C)[C@@H](CN(C)Cc2ccc(C(F)(F)F)cc2)OCCCC[C@@H](C)O3)cc1 returned SIRT5 inh 2, DENV2 CPE 13 and E-selectin induc 0.
For O=C(C[C@H]1C[C@H]2c3cc(NC(=O)Nc4ccccc4F)ccc3O[C@H]2[C@@H](CO)O1)NCc1ccc(Oc2ccccc2)cc1 the results were SIRT5 inh 0, DENV2 CPE -6 and E-selectin induc 0.
CCn1cc(C(=O)O)c(=O)c2cnc(N3CCN(C(=S)Nc4ccccc4Cl)CC3)nc21 was read as SIRT5 inh 16*, DENV2 CPE -8 and E-selectin induc 3.
C[C@@H]1CCCCO[C@H](CN(C)S(=O)(=O)c2ccc(Cl)cc2)[C@H](C)CN([C@H](C)CO)C(=O)c2cc(NS(=O)(=O)c3ccc(F)cc3)ccc2O1 was read as SIRT5 inh 20* and DENV2 CPE -13.
For COc1cccc(/C=C2/SC(=S)N(CCC(=O)N3CCOCC3)C2=O)c1 the results were SIRT5 inh 1 and DENV2 CPE -4.
C=CCN(Cc1ccc(OC)c(OC)c1)C(=O)N1CCOCC1 was read as SIRT5 inh 0, DENV2 CPE 0 and E-selectin induc 0.
CO[C@H]1CN(C)C(=O)c2ccc(NC(C)=O)cc2OC[C@@H](C)N(Cc2ccccc2F)C[C@H]1C was read as SIRT5 inh 4, DENV2 CPE -3 and E-selectin induc 0.
